Assay results taken from ChEMBL document CHEMBL1629660, “Pharmacodynamics of tigecycline against phenotypically diverse Staphylococcus aureus isolates in a murine thigh model” (Antimicrob Agents Chemother, 2009).

Columns and labels:
[1] = Tmax in neutropenic ICR mouse infected with Staphylococcus aureus ATCC 29213 at 25 mg/kg, sc by HPLC; format: ADME, organism-based; design: dose 25 mg/kg, route subcutaneous; conditions: in vivo
Outline: (§1)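 Neutropenic female ICR mice (cyclophosphamide 150 and 100 mg/kg ip, 4 days and 1 day before inoculation), both thighs inoculated im with ~10^7 CFU/ml of ATCC 29213. Single sc doses of 50, 25, 12.5 or 6.25 mg/kg. Cardiac blood taken from groups of six at 8–12 times over 0.5–24 h. Serum measured by HPLC (linear 0.05–5 µg/ml). Two-compartment fit by nonlinear least squares; AUC by trapezoidal rule.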

[2] = Elimination half life in neutropenic ICR mouse infected with methicillin-sensitive Staphylococcus aureus ATCC 29213 at 50 mg/kg, sc by HPLC; format: ADME, organism-based; design: dose 50 mg/kg, route subcutaneous; conditions: in vivo, read-out: beta t1/2 (converted); outline: as §1
[3] = Elimination half life in neutropenic ICR mouse infected with methicillin-sensitive Staphylococcus aureus ATCC 29213 at 6.25 mg/kg, sc by HPLC; format: ADME, organism-based; design: dose 6.25 mg/kg, route subcutaneous; conditions: in vivo, read-out: beta t1/2 (converted); outline: as §1
[4] = fAUC/MIC in methicillin-sensitive Staphylococcus aureus ATCC 29213-infected neutropenic ICR mouse at 50% effective exposure index; format: functional
Outline: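 fT>MIC, fCmax/MIC and fAUC/MIC were built from the serum pharmacokinetics, protein binding, modal broth-microdilution MIC (triplicate, CLSI) and 24-h thigh CFU change. Each index was fit to a sigmoidal Emax model. EI50, EI80 and stasis exposures were taken from each isolate's curve.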

[5] = r2 of fCmax/MIC in hospital-acquired methicillin-resistant Staphylococcus aureus isolate 152-infected neutropenic ICR mouse
[6] = r2 of fCmax/MIC in community acquired methicillin-resistant Staphylococcus aureus isolate 147-infected neutropenic ICR mouse
[7] = r2 for fCmax/MIC in community acquired methicillin-resistant Staphylococcus aureus isolate 144-infected neutropenic ICR mouse

SMILES: CN(C)c1cc(NC(=O)CNC(C)(C)C)c(O)c2c1C[C@H]1C[C@H]3[C@H](N(C)C)C(O)=C(C(N)=O)C(=O)[C@@]3(O)C(O)=C1C2=O [TIGECYCLINE]
- Tmax [1]: 0.53 h
- half-life [2]: 7.36 h
- half-life [3]: 10.5 h
- fAUC/MIC [4]: 0.6
- r2 [5]: 0.953
- r2 [6]: 0.892
- r2 [7]: 0.77
